Source: ChEMBL document CHEMBL3045438, “Synthesis and fungicidal evaluation of novel chalcone-based strobilurin analogues” (2007)

Key:
Format in all cases: functional
[1] = tested on: Botrytis cinerea; experiment: Antifungal activity against Botryotinia fuckeliana assessed as fungicidal activity at 200 mg/L (beneficial crop - cucumber)
Procedure, shortened: (§1)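 In vivo preventive test on cucumber as host plant.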

[2] = tested on: Pseudoperonospora cubensis; experiment: Antifungal activity against Pseudoperonospora cubensis assessed as fungicidal activity at 200 mg/L (beneficial crop - cucumber); procedure, shortened: as §1
[3] = tested on: Podosphaera fuliginea; experiment: Antifungal activity against Podosphaera fuliginea assessed as fungicidal activity at 200 mg/L (beneficial crop - cucumber); procedure, shortened: as §1
[4] = tested on: Rhizoctonia solani; experiment: Antifungal activity against Rhizoctonia solani assessed as fungicidal activity at 200 mg/L (beneficial crop - cucumber); procedure, shortened: as §1

CO/C=C(/C(=O)OC)c1ccccc1COc1ccccc1C(=O)/C=C/c1ccc(OC)cc1
inhibition at 200 µg/mL [1]: 0%
inhibition at 200 µg/mL [2]: 0%
inhibition at 200 µg/mL [3]: 0%
inhibition at 200 µg/mL [4]: 0%

CO/C=C(/C(=O)OC)c1ccccc1COc1ccc(C(=O)/C=C/c2ccc(C)c(C)c2)cc1
inhibition at 200 µg/mL [1]: 0%
inhibition at 200 µg/mL [2]: 67%
inhibition at 200 µg/mL [3]: 30%
inhibition at 200 µg/mL [4]: 0%

CO/C=C(/C(=O)OC)c1ccccc1COc1ccc(C(=O)/C=C/c2ccc(OC)c(OC)c2)cc1
inhibition at 200 µg/mL [1]: 0%
inhibition at 200 µg/mL [2]: 11%
inhibition at 200 µg/mL [3]: 0%
inhibition at 200 µg/mL [4]: 0%

CO/C=C(/C(=O)OC)c1ccccc1COc1ccc(C(=O)/C=C/c2cccc(OC)c2)cc1
inhibition at 200 µg/mL [1]: 0%
inhibition at 200 µg/mL [2]: 86%
inhibition at 200 µg/mL [3]: 0%
inhibition at 200 µg/mL [4]: 20%

CO/C=C(/C(=O)OC)c1ccccc1COc1ccc(C(=O)/C=C/c2ccc(Cl)c(Cl)c2)cc1
inhibition at 200 µg/mL [1]: 0%
inhibition at 200 µg/mL [2]: 33%
inhibition at 200 µg/mL [3]: 67%
inhibition at 200 µg/mL [4]: 37%

CO/C=C(/C(=O)OC)c1ccccc1COc1ccc(C(=O)/C=C/c2ccccc2Cl)cc1
inhibition at 200 µg/mL [1]: 0%
inhibition at 200 µg/mL [2]: 100%
inhibition at 200 µg/mL [3]: 0%
inhibition at 200 µg/mL [4]: 0%

CO/C=C(/C(=O)OC)c1ccccc1COc1ccc(C(=O)/C=C/c2ccc3c(c2)OCO3)cc1
inhibition at 200 µg/mL [1]: 0%
inhibition at 200 µg/mL [2]: 0%
inhibition at 200 µg/mL [3]: 0%
inhibition at 200 µg/mL [4]: 0%

CO/C=C(/C(=O)OC)c1ccccc1COc1ccc(C(=O)/C=C/c2ccc(F)cc2)cc1
inhibition at 200 µg/mL [1]: 0%
inhibition at 200 µg/mL [2]: 100%
inhibition at 200 µg/mL [3]: 0%
inhibition at 200 µg/mL [4]: 23%

CCOc1ccc(/C=C/C(=O)c2ccc(OCc3ccccc3/C(=C\OC)C(=O)OC)cc2)cc1
inhibition at 200 µg/mL [1]: 0%
inhibition at 200 µg/mL [2]: 59%
inhibition at 200 µg/mL [3]: 0%
inhibition at 200 µg/mL [4]: 0%

CO/C=C(/C(=O)OC)c1ccccc1COc1ccc(C(=O)/C=C/c2ccc(Cl)cc2Cl)cc1
inhibition at 200 µg/mL [1]: 0%
inhibition at 200 µg/mL [2]: 67%
inhibition at 200 µg/mL [3]: 78%
inhibition at 200 µg/mL [4]: 27%

CO/C=C(/C(=O)OC)c1ccccc1COc1ccc(C(=O)/C=C/c2ccco2)cc1
inhibition at 200 µg/mL [1]: 0%
inhibition at 200 µg/mL [2]: 0%
inhibition at 200 µg/mL [3]: 0%
inhibition at 200 µg/mL [4]: 0%

CO/C=C(/C(=O)OC)c1ccccc1COc1ccc(C(=O)/C=C/c2cccs2)cc1
inhibition at 200 µg/mL [1]: 0%
inhibition at 200 µg/mL [2]: 0%
inhibition at 200 µg/mL [3]: 0%
inhibition at 200 µg/mL [4]: 0%

CO/C=C(/C(=O)OC)c1ccccc1COc1ccc(C(=O)/C=C/c2cccc(F)c2)cc1
inhibition at 200 µg/mL [1]: 0%
inhibition at 200 µg/mL [2]: 97%
inhibition at 200 µg/mL [3]: 0%
inhibition at 200 µg/mL [4]: 0%

CO/C=C(/C(=O)OC)c1ccccc1COc1ccc(C(=O)/C=C/c2ccccc2Br)cc1
inhibition at 200 µg/mL [1]: 0%
inhibition at 200 µg/mL [2]: 83%
inhibition at 200 µg/mL [3]: 67%
inhibition at 200 µg/mL [4]: 21%

CO/C=C(/C(=O)OC)c1ccccc1COc1ccc(C(=O)/C=C/c2ccccc2)cc1
inhibition at 200 µg/mL [1]: 0%
inhibition at 200 µg/mL [2]: 0%
inhibition at 200 µg/mL [3]: 0%
inhibition at 200 µg/mL [4]: 0%

CCc1ccc(/C=C/C(=O)c2ccc(OCc3ccccc3/C(=C\OC)C(=O)OC)cc2)cc1
inhibition at 200 µg/mL [1]: 0%
inhibition at 200 µg/mL [2]: 15%
inhibition at 200 µg/mL [3]: 56%
inhibition at 200 µg/mL [4]: 69%

CO/C=C(/C(=O)OC)c1ccccc1COc1ccc(C(=O)/C=C/c2ccc(C(C)(C)C)cc2)cc1
inhibition at 200 µg/mL [1]: 0%
inhibition at 200 µg/mL [2]: 22%
inhibition at 200 µg/mL [3]: 67%
inhibition at 200 µg/mL [4]: 0%

CO/C=C(/C(=O)OC)c1ccccc1COc1ccc(C(=O)/C=C/c2c(F)cccc2Cl)cc1
inhibition at 200 µg/mL [1]: 0%
inhibition at 200 µg/mL [2]: 67%
inhibition at 200 µg/mL [3]: 0%
inhibition at 200 µg/mL [4]: 0%

CO/C=C(/C(=O)OC)c1ccccc1COc1ccc(Cl)cc1C(=O)/C=C/c1ccc(OC)cc1
inhibition at 200 µg/mL [1]: 0%
inhibition at 200 µg/mL [2]: 0%
inhibition at 200 µg/mL [3]: 0%
inhibition at 200 µg/mL [4]: 0%

CO/C=C(/C(=O)OC)c1ccccc1COc1ccc(Cl)cc1C(=O)/C=C/c1ccccc1
inhibition at 200 µg/mL [1]: 0%
inhibition at 200 µg/mL [2]: 0%
inhibition at 200 µg/mL [3]: 0%
inhibition at 200 µg/mL [4]: 0%

CO/C=C(/C(=O)OC)c1ccccc1COc1ccccc1C(=O)/C=C/c1cccc(Cl)c1
inhibition at 200 µg/mL [1]: 0%
inhibition at 200 µg/mL [2]: 39%
inhibition at 200 µg/mL [3]: 0%
inhibition at 200 µg/mL [4]: 0%

CO/C=C(/C(=O)OC)c1ccccc1COc1ccccc1C(=O)/C=C/c1cccc(Br)c1
inhibition at 200 µg/mL [1]: 0%
inhibition at 200 µg/mL [2]: 78%
inhibition at 200 µg/mL [3]: 0%
inhibition at 200 µg/mL [4]: 0%

CO/C=C(/C(=O)OC)c1ccccc1COc1ccc(C)cc1C(=O)/C=C/c1ccc(Cl)cc1
inhibition at 200 µg/mL [1]: 0%
inhibition at 200 µg/mL [2]: 89%
inhibition at 200 µg/mL [3]: 0%
inhibition at 200 µg/mL [4]: 0%

CO/C=C(/C(=O)OC)c1ccccc1COc1ccc(Cl)cc1C(=O)/C=C/c1ccccc1Cl
inhibition at 200 µg/mL [1]: 0%
inhibition at 200 µg/mL [2]: 0%
inhibition at 200 µg/mL [3]: 0%
inhibition at 200 µg/mL [4]: 0%

CO/C=C(/C(=O)OC)c1ccccc1COc1ccc(Cl)cc1C(=O)/C=C/c1ccc(Cl)cc1
inhibition at 200 µg/mL [1]: 21%
inhibition at 200 µg/mL [2]: 0%
inhibition at 200 µg/mL [3]: 86%
inhibition at 200 µg/mL [4]: 0%

CO/C=C(/C(=O)OC)c1ccccc1COc1ccccc1C(=O)/C=C/c1ccc(Br)cc1
inhibition at 200 µg/mL [1]: 0%
inhibition at 200 µg/mL [2]: 0%
inhibition at 200 µg/mL [3]: 0%
inhibition at 200 µg/mL [4]: 0%

CO/C=C(/C(=O)OC)c1ccccc1COc1ccccc1C(=O)/C=C/c1ccc(Cl)cc1
inhibition at 200 µg/mL [1]: 0%
inhibition at 200 µg/mL [2]: 0%
inhibition at 200 µg/mL [3]: 0%
inhibition at 200 µg/mL [4]: 0%

CO/C=C(/C(=O)OC)c1ccccc1COc1ccccc1C(=O)/C=C/c1cccc(OC)c1
inhibition at 200 µg/mL [1]: 11%
inhibition at 200 µg/mL [2]: 61%
inhibition at 200 µg/mL [3]: 0%
inhibition at 200 µg/mL [4]: 0%

CO/C=C(/C(=O)OC)c1ccccc1COc1ccccc1C(=O)/C=C/c1ccc(C)c(C)c1
inhibition at 200 µg/mL [1]: 0%
inhibition at 200 µg/mL [2]: 0%
inhibition at 200 µg/mL [3]: 0%
inhibition at 200 µg/mL [4]: 0%

CO/C=C(/C(=O)OC)c1ccccc1COc1ccccc1C(=O)/C=C/c1ccc(OC)c(OC)c1
inhibition at 200 µg/mL [1]: 0%
inhibition at 200 µg/mL [2]: 0%
inhibition at 200 µg/mL [3]: 0%
inhibition at 200 µg/mL [4]: 0%

CO/C=C(/C(=O)OC)c1ccccc1COc1ccc(C(=O)/C=C/c2ccc(Br)cc2)cc1
inhibition at 200 µg/mL [1]: 0%
inhibition at 200 µg/mL [2]: 56%
inhibition at 200 µg/mL [3]: 0%
inhibition at 200 µg/mL [4]: 0%

CO/C=C(/C(=O)OC)c1ccccc1COc1ccc(C(=O)/C=C/c2cccc(Br)c2)cc1
inhibition at 200 µg/mL [1]: 0%
inhibition at 200 µg/mL [2]: 56%
inhibition at 200 µg/mL [3]: 0%
inhibition at 200 µg/mL [4]: 0%

CO/C=C(/C(=O)OC)c1ccccc1COc1ccc(C(=O)/C=C/c2ccc(OC)cc2)cc1
inhibition at 200 µg/mL [1]: 0%
inhibition at 200 µg/mL [2]: 62%
inhibition at 200 µg/mL [3]: 0%
inhibition at 200 µg/mL [4]: 0%

CO/C=C(/C(=O)OC)c1ccccc1COc1ccc(C(=O)/C=C/c2cccc(C)c2)cc1
inhibition at 200 µg/mL [1]: 0%
inhibition at 200 µg/mL [2]: 47%
inhibition at 200 µg/mL [3]: 0%
inhibition at 200 µg/mL [4]: 0%

CO/C=C(/C(=O)OC)c1ccccc1COc1ccc(C(=O)/C=C/c2ccc(C)cc2)cc1
inhibition at 200 µg/mL [1]: 0%
inhibition at 200 µg/mL [2]: 75%
inhibition at 200 µg/mL [3]: 0%
inhibition at 200 µg/mL [4]: 38%

CO/C=C(/C(=O)OC)c1ccccc1COc1cccc(C(=O)/C=C/c2ccc3c(c2)OCO3)c1
inhibition at 200 µg/mL [1]: 0%
inhibition at 200 µg/mL [2]: 0%
inhibition at 200 µg/mL [3]: 0%
inhibition at 200 µg/mL [4]: 29%

CCOc1ccc(/C=C/C(=O)c2cccc(OCc3ccccc3/C(=C\OC)C(=O)OC)c2)cc1
inhibition at 200 µg/mL [1]: 0%
inhibition at 200 µg/mL [2]: 33%
inhibition at 200 µg/mL [3]: 0%
inhibition at 200 µg/mL [4]: 0%

CO/C=C(/C(=O)OC)c1ccccc1COc1cccc(C(=O)/C=C/c2ccc(Cl)cc2Cl)c1
inhibition at 200 µg/mL [1]: 0%
inhibition at 200 µg/mL [2]: 54%
inhibition at 200 µg/mL [3]: 0%
inhibition at 200 µg/mL [4]: 30%

CO/C=C(/C(=O)OC)c1ccccc1COc1cccc(C(=O)/C=C/c2ccco2)c1
inhibition at 200 µg/mL [1]: 16%
inhibition at 200 µg/mL [2]: 0%
inhibition at 200 µg/mL [3]: 0%
inhibition at 200 µg/mL [4]: 0%

CO/C=C(/C(=O)OC)c1ccccc1COc1cccc(C(=O)/C=C/c2cccs2)c1
inhibition at 200 µg/mL [1]: 24%
inhibition at 200 µg/mL [2]: 0%
inhibition at 200 µg/mL [3]: 0%
inhibition at 200 µg/mL [4]: 0%

CO/C=C(/C(=O)OC)c1ccccc1COc1cccc(C(=O)/C=C/c2cccc(F)c2)c1
inhibition at 200 µg/mL [1]: 10%
inhibition at 200 µg/mL [2]: 0%
inhibition at 200 µg/mL [3]: 0%
inhibition at 200 µg/mL [4]: 36%

CO/C=C(/C(=O)OC)c1ccccc1COc1cccc(C(=O)/C=C/c2ccccc2F)c1
inhibition at 200 µg/mL [1]: 0%
inhibition at 200 µg/mL [2]: 0%
inhibition at 200 µg/mL [3]: 0%
inhibition at 200 µg/mL [4]: 38%

CO/C=C(/C(=O)OC)c1ccccc1COc1cccc(C(=O)/C=C/c2ccccc2Br)c1
inhibition at 200 µg/mL [1]: 0%
inhibition at 200 µg/mL [2]: 100%
inhibition at 200 µg/mL [3]: 59%
inhibition at 200 µg/mL [4]: 31%

CCc1ccc(/C=C/C(=O)c2cccc(OCc3ccccc3/C(=C\OC)C(=O)OC)c2)cc1
inhibition at 200 µg/mL [1]: 0%
inhibition at 200 µg/mL [2]: 100%
inhibition at 200 µg/mL [3]: 78%
inhibition at 200 µg/mL [4]: 0%

CO/C=C(/C(=O)OC)c1ccccc1COc1cccc(C(=O)/C=C/c2ccc(C(C)(C)C)cc2)c1
inhibition at 200 µg/mL [1]: 0%
inhibition at 200 µg/mL [2]: 28%
inhibition at 200 µg/mL [3]: 78%
inhibition at 200 µg/mL [4]: 0%

CO/C=C(/C(=O)OC)c1ccccc1COc1ccc(Cl)cc1C(=O)/C=C/c1ccc(C)cc1
inhibition at 200 µg/mL [1]: 0%
inhibition at 200 µg/mL [2]: 0%
inhibition at 200 µg/mL [3]: 0%
inhibition at 200 µg/mL [4]: 0%
